UCH37 inh = inhibitors of human deubiquitinating enzyme UCH37; purified proteasome/UCH37, Ub-AMC cleavage fluorescence; inhibition, % (concentration not given with the values); actives 0.33% (n = 330,000);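 active = mean inhibition over replicate wells above about 20%, limit read from the data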
Target sequence (Q9Y5K5 whole entry, looked up): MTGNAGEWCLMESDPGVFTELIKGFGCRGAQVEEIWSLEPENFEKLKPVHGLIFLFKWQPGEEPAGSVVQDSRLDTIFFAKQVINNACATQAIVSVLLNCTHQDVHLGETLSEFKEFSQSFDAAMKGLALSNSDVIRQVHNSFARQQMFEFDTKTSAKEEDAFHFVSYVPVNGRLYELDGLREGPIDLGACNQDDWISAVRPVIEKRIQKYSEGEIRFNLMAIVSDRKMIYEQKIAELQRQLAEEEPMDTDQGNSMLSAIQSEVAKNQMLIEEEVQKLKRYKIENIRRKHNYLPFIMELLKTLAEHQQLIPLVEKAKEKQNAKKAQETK
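Schedule: 30 min plus 25 min, room temperature / Material: human UCH37 within purified proteasomes / Technique: AMC fluorescence intensity at 355/460 nm / Buffer or medium: pH 7.4 Tris-HCl (50 mM) with ovalbumin, ATP-MgCl2, DTT / Controls: wells without proteasome as full block, compound-free enzyme plus substrate as uninhibited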
NSD2 HMT inh = inhibitors of human histone methyltransferase NSD2; inhibition, % at 12.5 µM; O96028; actives 0.54% (n = 310,000); NSD2 peptide methylation, AlphaScreen, 120 min; in the data active = inhibition above about 50%
Casp6 inh = inhibitors of human caspase-6. P55212. purified caspase-6, Z-VEID-R110 cleavage fluorescence. inhibition, % at 12.5 µM. actives 0.53% (n = 350,000). AID 686996;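 active = mean inhibition across replicates at least about 35%, with every replicate also reaching that limit, limit read from the data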
Target sequence (P55212 24-179 limits assumed): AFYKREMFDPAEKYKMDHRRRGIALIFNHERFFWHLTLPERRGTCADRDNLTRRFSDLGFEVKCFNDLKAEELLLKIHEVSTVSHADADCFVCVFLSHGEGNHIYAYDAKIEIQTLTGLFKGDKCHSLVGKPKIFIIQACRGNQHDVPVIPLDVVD
Target sequence (P55212 194-293 limits assumed): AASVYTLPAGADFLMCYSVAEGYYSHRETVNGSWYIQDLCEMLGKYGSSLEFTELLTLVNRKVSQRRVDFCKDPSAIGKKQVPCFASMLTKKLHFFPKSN
LEDGF integ inh = blocks HIV-1 LEDGF/p75-dependent DNA integration | actives 0.64% (n = 370,000) | inhibition, % at 3.7 µM | TR-FRET IN-LEDGF/p75 DNA integration, Eu/Cy5;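 active = inhibition above the screen-wide mean plus 3 SD, cut at about 13% in these data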;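 also: signal is the Cy5 over europium emission ratio at 671 and 618 nm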
TDP2 inh = TDP2 (human) inhibition, absorbance primary screen. inhibition, % at 12.8 µM. O95551. recombinant TDP2, T5PNP hydrolysis, p-nitrophenol absorbance 415 nm. actives 0.34% (n = 370,000);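 active = inhibition above the mean of all tested compounds plus 3 SD, set per campaign, cut at about 25% in these data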
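Evaluation: % inhibition relative to enzyme-containing and enzyme-free wells. Material: recombinant human TDP2. Benchmarks: enzyme-free and DMSO wells. Timing: enzyme reaction with compound for 2 h at 37 °C. Compound dosing: 12.8 µM only. Measured by: p-Nitrophenol epi absorbance. Reagent: T5PNP substrate at 5 mM, a TopII-DNA adduct mimic. Replication: single well per compound.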
A number is an active result; - = inactive; . = no result given; + = active, no number. Shown are actives, neighbours in structure and some others; about 1.3% of the full set was active somewhere.

SMILES	UCH37 inh	NSD2 HMT inh	Casp6 inh	LEDGF integ inh	TDP2 inh
Cn1c(NN=O)nc2ccccc21	-	-	36	-	-
Cn1c(=O)c2c(nc(N/N=C/c3c(O)n(-c4ccccc4)c(=S)[nH]c3=O)n2C)n(C)c1=O	21	-	.	-	-
O=C1NC(=O)N(CCC2=CCCCC2)C(=O)/C1=C/c1ccc(O)cc1	-	-	-	-	-
O=C(O)c1cccc2c1NC(c1cccc([N+](=O)[O-])c1)C1CC(Sc3ccccc3[N+](=O)[O-])C(Cl)C21 (stereo unspecified)	-	-	54	-	-
CCN(CC)C(=O)c1ccc2c(c1)C1C(Cl)C(Sc3ccccc3[N+](=O)[O-])CC1C(C(=O)O)N2 (stereo unspecified)	-	-	.	.	.
O=C(O)Cn1cc(/C=C2\C(=O)NC(=O)N(Cc3ccco3)C2=O)c2ccccc21	-	-	74	86	-
COc1ccccc1C=NN=C(N)N[N+](=O)[O-]	-	.	.	.	.
Cc1ccc(N2C(=O)NC(=O)/C(=C\c3cn(CC(=O)O)c4ccccc34)C2=O)cc1	-	-	-	-	-
O=C1C=C(N2CC2)c2ccccc2C1=O	.	.	97	39	52
ON=C1CCC2CN(C3CCCCC3)CC2C1 (stereo unspecified)	-	.	.	.	.
CN1C(=O)NC(=O)/C(=C\c2ccc([N+](=O)[O-])o2)C1=O	-	+	.	.	.
Clc1cccc(N2Cc3cc(N4CCOCC4)ccc3-n3nncc3C2)c1	.	.	-	-	-
CC(=O)C1C2c3ccccc3OC1(C)N=c1sc(=Cc3cn(C)nc3C)c(=O)n12 (stereo unspecified)	-	.	.	.	.
COc1ccc(CN2C(=O)NC(=O)/C(=C/c3cc(OC)c(OC)c(OC)c3)C2=O)cc1	-	-	-	-	-
Cn1cccc1/C=C1/C(=O)NC(=O)N(Cc2ccc(F)cc2)C1=O	-	-	-	-	-
CC(C)c1ccc(-n2c(O)c(/C=N/NC(=O)c3ccccc3O)c(=O)[nH]c2=S)cc1	-	.	-	-	-
CN(c1ccc(O)cc1)c1ccc([N+](=O)[O-])c2nonc12	.	53	-	-	-
Clc1cccc(N2Cc3cc(-c4ccccc4)ccc3-n3nncc3C2)c1	.	.	-	67	-
CN(C)C(=O)ON=C(N)COc1ccc(C(C)(C)C)cc1	-	.	.	.	.
O=C1NC(=O)N(c2ccccc2F)C(=O)/C1=C/c1cn(CC(=O)N2CCOCC2)c2ccccc12	-	.	-	-	-
Cc1ccccc1C(=O)NN=Cc1ccc(Sc2ccccn2)o1	-	.	.	.	.
CC(CC(c1ccccc1)c1c(O)c2ccccc2oc1=O)=NNC(N)=S (stereo unspecified)	-	.	.	.	.
O=C1NC(=O)N(Cc2ccccc2)C(=O)/C1=C\c1ccco1	-	-	63	-	-
O=[N+]([O-])c1ccc(N2CCCCCC2)c2nonc12	.	-	-	-	-
CCN(CC)c1ccc(C=Nc2sc3c(c2C#N)C2CCN3CC2)c(O)c1	-	.	.	.	.
SMILES	UCH37 inh	NSD2 HMT inh	Casp6 inh	LEDGF integ inh	TDP2 inh
O=C(CCc1ccccc1)N1Cc2cc(N3CCOCC3)ccc2-n2nncc2C1	.	.	-	-	-
O=P(C(=NO)N1CCOCC1)(N1CCOCC1)N1CCOCC1	-	.	.	.	.
O=C(O)c1ccccc1-c1ccc(C=C2C(=O)N(c3ccccc3)C(=S)N(c3ccccc3)C2=O)o1	-	-	37	-	-
COc1ccc(N=Nc2c(O)[nH]c(=S)[nH]c2=O)cc1	21	-	-	-	-
CCN(CC)C(=O)c1ccc2c(c1)C1C=CCC1C(C(=O)O)N2 (stereo unspecified)	.	.	40	39	-
O=C1NC(=O)N(CCC2=CCCCC2)C(=O)/C1=C/c1cccs1	-	-	37	-	-
C[C@H]1CC=C[C@H]2[C@H](O)[C@H](C)[C@@](C)(O)[C@H]3[C@H](Cc4ccccc4)NC(=O)[C@]32[C@H](O)C=C[C@](C)(O)C1	-	.	.	.	.
COc1ccc(C(=O)NN=CC23CC[C@@H](O)CC2(O)CC[C@@H]2[C@@H]3CCC3(C)C(C4=CC(=O)OC4)CCC23O)cc1 (stereo partly specified)	-	.	.	.	.
C[C@H]1CCCC(=O)CCCC=Cc2cc(O)cc(O)c2C(=O)O1	-	.	.	.	.
Cn1cccc1/C=C1/C(=O)NC(=S)N(Cc2ccc(F)cc2)C1=O	-	-	35	-	-
O=C(Cc1cccs1)N1Cc2ccccc2-n2nncc2C1	.	.	41	-	-
Cn1cccc1/C=C1\C(=O)NC(=O)N(Cc2ccccc2)C1=O	-	-	-	-	-
O=C1NC(=O)N(Cc2ccco2)C(=O)/C1=C/c1cccn1CCOc1ccccc1Cl	.	-	58	57	-
COc1ccc(CN2C(=O)NC(=O)/C(=C/c3ccoc3)C2=O)cc1	-	-	67	-	-
CCC1(c2ccccc2)C(=O)N(C)C(=O)N(C)C1=O	-	-	.	-	-
O=C(Nc1ccc(Cl)cc1)ON=C(c1ccccc1)c1ccccn1	-	.	.	.	.
CN1C(=O)N(C)C(=O)C2(Sc3ccccc3C2=O)C1=O	-	.	.	29	27
N#CC1=C(N)Oc2c(c(=O)oc3ccccc23)C1c1ccc([N+](=O)[O-])o1 (stereo unspecified)	-	-	40	-	-
CC=Cc1ccc2n(c1=O)C[C@H]1[C@H](CO)[C@@H](C(=O)N(C)C)[C@@H]2N1C (mixture of isomers)	.	.	57	.	.
COc1cc(CC2C(=O)N(C)C(=O)N(C)C2=O)ccc1OCc1ccccc1	24	-	-	-	-
CCOc1cc(C=C2C(=O)NC(=O)NC2=O)cc([N+](=O)[O-])c1O	26	-	-	-	-
Cc1cccc(N2C(=O)NC(=O)/C(=C\c3cc(C)n(-c4sc5c(c4C#N)CCCC5)c3C)C2=O)c1C	-	60	.	-	-
COc1cc(O)cc2c1C(=O)OC(C)CCCC(=O)CCCC=C2 (stereo unspecified)	-	.	.	.	.
CCOC(=O)c1c(-n2c(C)cc(C=C3C(=O)NC(=O)NC3=O)c2C)sc2c1CCCC2	-	-	.	-	-
COC(=O)C1=C(c2ccc(F)cc2F)C[C@@H]2CC[C@H]1N2C(=O)N1CCCCC1	21	.	-	-	-
SMILES	UCH37 inh	NSD2 HMT inh	Casp6 inh	LEDGF integ inh	TDP2 inh
OCC[n+]1c2ccccc2nc2ccc(N3CCOCC3)cc21	-	82	-	-	-
CC(C)C12CN3CCN(CC(C3)C1=NO)C2	-	.	.	.	.
C#C[C@@]1(O)CCC2C3CCC4=CC(=NOCC(=O)NC(CCC(N)=O)C(=O)O)CC[C@]4(C)C3CC[C@@]21C (stereo partly specified)	-	.	.	.	.
C(=NNC1=NCCCCC1)c1c[nH]c2ccccc12	-	.	.	.	.
COc1cccc(N=Nc2c(O)[nH]c(=S)[nH]c2=O)c1	-	-	-	-	-
Cc1cc(/C=C2\C(=O)NC(=O)N(c3ccccc3)C2=O)c(C)n1-c1ccc(C(=O)O)c(Cl)c1	-	-	38	-	-
CC1=C2CCC3C(CCC4=CC(=O)CCC43C)C2CC1 (stereo unspecified)	20	-	-	-	-
C[N+](C)(C)Cc1ccccc1	-	.	76	-	-
